Activity calls are given as the source filed them. The calls are words filed in the database; no cut-off is given here.
Experiments:
HCT-116 [1] = assay: Induction of DNA damage in human HCT116 cells assessed as increase in gammaH2AX phosphorylation at ser139 at 0.25 uM to 1 uM incubated for 24 hrs by Western blot analysis
HCT-116 [2] = assay: Induction of DNA damage in human HCT116 cells assessed as increase in p53 expression at 0.25 uM to 1 uM incubated for 24 hrs by Western blot analysis; assay type: functional, cell-based
Outline: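 HCT116 cells were treated for 24 h and lysed in RIPA buffer. 40 µg lysate was run on 15% SDS-PAGE and transferred to nitrocellulose. Blots were probed for phospho-S139 γH2AX (9F3, 1:1000), p53 (DO-1, 1:1000) and β-actin (C4, 1:40 000), then detected with HRP secondaries and ECL.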

COc1cccc2c1C(=O)c1c(O)c3c(c(O)c1C2=O)C[C@@](O)(C(=O)CO)C[C@@H]3O[C@H]1C[C@H](N)[C@H](O)[C@H](C)O1
Activity (HCT-116 [1]): Active | Activity (HCT-116 [2]): Active

From ChEMBL document CHEMBL4373670, “Selective in vitro anti-cancer activity of non-alkylating minor groove binders” (Medchemcomm, 2019)
